In ChEMBL document CHEMBL4350998, “Design, synthesis, and structure-activity relationship studies of l-amino alcohol derivatives as broad-spectrum antifungal agents” (Eur J Med Chem, 2019):

How the values were obtained:
Candida albicans [1] = assay: Antifungal activity against Candida albicans CPCC 400523 assessed as inhibition of visible microbial growth by NCCLS protocol based method; type: functional
Candida albicans [2] = assay: Antifungal activity against Candida albicans ATCC SC5314 assessed as inhibition of visible microbial growth by NCCLS protocol based method; type: functional
Outline: (§1)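 Compounds dissolved in DMSO and serially diluted into growth medium. MIC was read as the lowest concentration that inhibited visible fungal growth.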

Cryptococcus neoformans = assay: Antifungal activity against Cryptococcus neoformans CGMCC 2.3161 assessed as inhibition of visible microbial growth by NCCLS protocol based method; type: functional; outline: as §1
Candida tropicalis = assay: Antifungal activity against Candida tropicalis CGMCC 2.3739 assessed as inhibition of visible microbial growth by NCCLS protocol based method; type: functional; outline: as §1
Aspergillus fumigatus = assay: Antifungal activity against Aspergillus fumigatus CGMCC 3.7795 assessed as inhibition of visible microbial growth by NCCLS protocol based method; type: functional; outline: as §1
[3] = Cytotoxicity in human A549 cells assessed as reduction in cell viability at 0.08 uM/L incubated for 24 hrs by MTT assay relative to control; type: cell-based; conditions: read-out: INH
Outline: (§2)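 A549 cells were seeded at 3000 cells/well and preincubated for 16 h at 37 °C, 5% CO2. Medium was then replaced with fresh medium holding compound (DMSO stock diluted to final 0.08, 0.4, 2.0, 10 or 50 μM/L). Exposure lasted 24 h at 37 °C, 5% CO2, followed by MTT for 4 h and absorbance at 490 nm. Results are given as % inhibition.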

[4] = Cytotoxicity in human A549 cells assessed as reduction in cell viability at 0.40 uM/L incubated for 24 hrs by MTT assay relative to control; type: cell-based; conditions: read-out: INH; outline: as §2
[5] = Cytotoxicity in human A549 cells assessed as reduction in cell viability at 2 uM/L incubated for 24 hrs by MTT assay relative to control; type: cell-based; conditions: read-out: INH; outline: as §2
[6] = Cytotoxicity in human A549 cells assessed as reduction in cell viability at 10 uM/L incubated for 24 hrs by MTT assay relative to control; type: cell-based; conditions: read-out: INH; outline: as §2
[7] = Cytotoxicity in human A549 cells assessed as reduction in cell viability at 50 uM/L incubated for 24 hrs by MTT assay relative to control; type: cell-based; conditions: read-out: INH; outline: as §2
Candida albicans [8] = assay: Antifungal activity against fluconazole-resistant Candida albicans Strain 17# assessed as inhibition of visible microbial growth by NCCLS protocol based method; type: functional
Outline: (§3)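 Broth dilution MIC against clinical fluconazole-resistant C. albicans isolates from AIDS patients. Compounds dissolved in DMSO and serially diluted into growth medium. MIC was taken as the lowest concentration that inhibits visible fungal growth. Fluconazole and itraconazole served as positive controls.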

Candida albicans [9] = assay: Antifungal activity against fluconazole-resistant Candida albicans Strain CaR assessed as inhibition of visible microbial growth by NCCLS protocol based method; type: functional; outline: as §3
[10] = Stability in human plasma assessed as parent compound remaining at 100 uM after 60 mins LC/MS/MS analysis relative to control; type: ADME, cell-free; conditions: read-out: Stability
Outline: (§4)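 Thawed human plasma was cleared at 4000 rpm and spiked from a 100 μM dosing solution to a final 2 μM, in duplicate, at 37 °C. Propantheline served as positive control. Sampling at 0, 10, 30, 60 and 120 min into ACN/MeOH stop solution with tolbutamide and labetalol internal standards. After centrifugation, supernatant was diluted with water and run by LC/MS/MS. % remaining was taken from the analyte/IS peak-area ratio, with no standard curve.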

[11] = Stability in human plasma assessed as parent compound remaining at 100 uM after 120 mins LC/MS/MS analysis relative to control; type: ADME, cell-free; conditions: read-out: Stability; outline: as §4

| Structure (SMILES) | MIC (Candida albicans [1]) [µg/mL] | MIC (Candida albicans [2]) [µg/mL] | MIC (Cryptococcus neoformans) [µg/mL] | MIC (Candida tropicalis) [µg/mL] | MIC (Aspergillus fumigatus) [µg/mL] | cytotoxicity at 24 h, 0.08 µM [3] [%] | cytotoxicity at 24 h, 0.4 µM [4] [%] | cytotoxicity at 24 h, 2 µM [5] [%] | cytotoxicity at 24 h, 10 µM [6] [%] | cytotoxicity at 24 h, 50 µM [7] [%] | MIC (Candida albicans [8]) [µg/mL] | MIC (Candida albicans [9]) [µg/mL] | remaining at 1 h, 100 µM [10] [%] | remaining at 2 h, 100 µM [11] [%] |
| --- | --- | --- | --- | --- | --- | --- | --- | --- | --- | --- | --- | --- | --- | --- |
| CC[C@H](C)[C@@H](Cn1ccnc1)NC(=O)c1ccc(-c2ccccc2)cc1OC | 1 | 0.25 | > 64 | 0.125 | > 64 | – | – | – | – | – | – | – | – | – |
| CC[C@@H](Cn1ccnc1)NC(=O)c1ccc(-c2ccccc2)cc1 | 0.25 | < 0.06 | 16 | 0.125 | 4 | – | – | – | – | – | – | – | – | – |
| CC[C@H](C)[C@@H](Cn1cncn1)NC(=O)c1ccc(-c2ccccc2)cc1F | 0.25 | 0.125 | > 64 | 0.25 | 2 | – | – | – | – | – | – | – | – | – |
| C[C@@H](c1ncncc1F)[C@](O)(Cn1cncn1)c1ccc(F)cc1F [VORICONAZOLE] | – | – | – | – | – | 17.1 | 20.3 | 25.5 | 32 | 36.7 | – | – | – | – |
| CC(C)[C@@H](Cn1ccnc1)NC(=O)c1ccc(-c2cccc(F)c2)cc1 | 0.06 | < 0.03 | 2 | 0.06 | > 64 | – | – | – | – | – | – | – | – | – |
| CC(C)[C@@H](Cn1ccnc1)NC(=O)c1ccc(-c2ccccc2F)cc1 | 0.06 | < 0.03 | 1 | 0.06 | > 64 | – | – | – | – | – | – | – | – | – |
| CCC[C@@H](Cn1ccnc1)NC(=O)c1ccc(-c2ccccc2)cc1 | 0.06 | < 0.03 | 2 | < 0.03 | 4 | – | – | – | – | – | – | – | – | – |
| CC(C)[C@@H](Cn1ccnc1)NC(=O)c1ccc(-c2ccccc2)c(F)c1 | 0.06 | < 0.03 | 2 | 0.06 | > 64 | – | – | – | – | – | – | – | – | – |
| CC(C)C[C@@H](Cn1ccnc1)NC(=O)c1ccc(-c2ccccc2)cc1F | 0.06 | < 0.03 | 2 | < 0.03 | 2 | – | – | – | – | – | 1 | 4 | – | – |
| O=C(N[C@@H](Cc1ccccc1)Cn1ccnc1)c1ccc(-c2ccccc2)cc1 | 0.125 | < 0.03 | 0.25 | < 0.03 | > 64 | – | – | – | – | – | – | – | – | – |
| CC[C@H](C)[C@@H](Cn1ccnc1)NC(=O)c1ccc(-c2cccc(F)c2)cc1 | 0.125 | < 0.03 | 2 | 0.06 | > 64 | – | – | – | – | – | – | – | – | – |
| CC[C@H](C)[C@@H](Cn1ccnc1)NC(=O)c1ccc(-c2ccccc2)cc1F | < 0.03 | < 0.03 | 1 | < 0.03 | 2 | 1.2 | 1 | 1.2 | 3.1 | 14 | 2 | 4 | 113 | 86.3 |
| CC[C@H](C)[C@@H](Cn1ccnc1)NC(=O)c1ccc(-c2cccc(F)c2)cc1F | 0.06 | < 0.03 | 4 | < 0.03 | 4 | – | – | – | – | – | – | – | – | – |
| CC[C@H](C)[C@@H](Cn1ccnc1)NC(=O)c1ccc(-c2ccc(F)cc2)cc1F | 0.25 | 0.125 | 4 | 0.125 | 8 | – | – | – | – | – | – | – | – | – |
| CC(C)[C@@H](Cn1ccnc1)NC(=O)c1ccc(-c2ccc(F)cc2)cc1 | 0.5 | 0.25 | 1 | 0.25 | 32 | – | – | – | – | – | – | – | – | – |
| CC(C)[C@@H](Cn1ccnc1)NC(=O)c1ccc(-c2ccccc2)cc1F | 0.06 | < 0.03 | 2 | < 0.03 | 1 | – | – | – | – | – | 4 | 32 | – | – |
| CC[C@H](C)[C@@H](Cn1ccnc1)NC(=O)c1ccc(-c2ccc(F)cc2)cc1 | 0.25 | 0.125 | 1 | 0.125 | > 64 | – | – | – | – | – | – | – | – | – |
| O=C(N[C@@H](Cc1ccccc1)Cn1ccnc1)c1ccc(-c2ccccc2)c(F)c1 | 0.06 | < 0.03 | 0.5 | < 0.03 | > 64 | – | – | – | – | – | – | – | – | – |
| CC[C@H](C)[C@@H](Cn1ccnc1)NC(=O)c1ccc(-c2ccccc2)cc1 | < 0.03 | < 0.03 | 0.5 | < 0.03 | > 64 | – | – | – | – | – | – | – | – | – |
| CC(C)C[C@@H](Cn1ccnc1)NC(=O)c1ccc(-c2ccccc2)c(F)c1 | 0.06 | < 0.03 | 4 | < 0.03 | > 64 | – | – | – | – | – | – | – | – | – |
| CC[C@H](C)[C@@H](Cn1ccnc1)NC(=O)c1ccc(-c2ccccc2)c(C)c1 | > 16 | > 16 | > 64 | 2 | > 64 | – | – | – | – | – | – | – | – | – |

More lines, main results first:

| MIC (Candida albicans [1]) [µg/mL] | MIC (Candida albicans [2]) [µg/mL] | MIC (Cryptococcus neoformans) [µg/mL] | MIC (Candida tropicalis) [µg/mL] | MIC (Aspergillus fumigatus) [µg/mL] | Structure (SMILES) | cytotoxicity at 24 h, 0.08 µM [3] [%] | cytotoxicity at 24 h, 0.4 µM [4] [%] | cytotoxicity at 24 h, 2 µM [5] [%] | cytotoxicity at 24 h, 10 µM [6] [%] | cytotoxicity at 24 h, 50 µM [7] [%] | MIC (Candida albicans [8]) [µg/mL] | MIC (Candida albicans [9]) [µg/mL] | remaining at 1 h, 100 µM [10] [%] | remaining at 2 h, 100 µM [11] [%] |
| --- | --- | --- | --- | --- | --- | --- | --- | --- | --- | --- | --- | --- | --- | --- |
| 4 | 0.5 | 4 | 0.25 | > 64 | CC[C@H](C)[C@@H](Cn1ccnc1)NC(=O)c1ccc(-c2ccccc2)c(Cl)c1 | – | – | – | – | – | – | – | – | – |
| < 0.03 | < 0.03 | 1 | < 0.03 | > 64 | CC(C)C[C@@H](Cn1ccnc1)NC(=O)c1ccc(-c2ccccc2)cc1 | – | – | – | – | – | – | – | – | – |
| 0.06 | < 0.03 | 1 | 0.06 | > 64 | CC[C@H](C)[C@@H](Cn1ccnc1)NC(=O)c1ccc(-c2ccccc2F)cc1 | – | – | – | – | – | – | – | – | – |
| > 16 | > 16 | > 64 | 8 | > 64 | CC(C)[C@H](Cn1ccnc1)NC(=O)c1ccc(-c2ccccc2)cc1 | – | – | – | – | – | – | – | – | – |
| 0.06 | < 0.03 | > 64 | < 0.03 | > 64 | O=C(N[C@@H](Cc1ccccc1)Cn1ccnc1)c1ccc(-c2ccccc2)cc1F | – | – | – | – | – | – | – | – | – |
| 4 | 0.5 | > 64 | 0.25 | 1 | C[C@@H](Cn1ccnc1)NC(=O)c1ccc(-c2ccccc2)cc1 | – | – | – | – | – | – | – | – | – |
| < 0.03 | < 0.03 | < 0.125 | < 0.03 | < 0.125 | CCC(C)n1ncn(-c2ccc(N3CCN(c4ccc(OCC5COC(Cn6cncn6)(c6ccc(Cl)cc6Cl)O5)cc4)CC3)cc2)c1=O (stereo not drawn) [ITRACONAZOLE] | – | – | – | – | – | – | – | – | – |
| 0.06 | < 0.03 | 1 | < 0.03 | 8 | CC(C)[C@@H](Cn1ccnc1)NC(=O)c1ccc(-c2ccccc2)cc1 | – | – | – | – | – | – | – | – | – |
| 0.25 | 0.06 | > 64 | 0.125 | > 64 | CC[C@H](C)[C@@H](Cn1ccnc1)NC(=O)c1ccc(-c2ccccc2)cc1Cl | – | – | – | – | – | – | – | – | – |
| 0.06 | < 0.03 | 2 | 0.06 | > 64 | CC[C@H](C)[C@@H](Cn1ccnc1)NC(=O)c1ccc(-c2ccccc2)c(F)c1 | – | – | – | – | – | – | – | – | – |
| 1 | 0.25 | > 64 | 0.5 | > 64 | CC[C@H](C)[C@@H](Cn1ccnc1)NC(=O)c1ccc(-c2ccccc2)cc1C | – | – | – | – | – | – | – | – | – |
